From ChEMBL document CHEMBL4190328, “Design, Synthesis, and Biological Evaluation of Tetrahydroisoquinoline-Based Histone Deacetylase 8 Selective Inhibitors” (ACS Med Chem Lett, 2017) come the findings set out here.

The target of assay [1] is T1, Protein deacetylase HDAC6 (Homo sapiens) (UniProt Q9UBN7).
T1 sequence (whole entry): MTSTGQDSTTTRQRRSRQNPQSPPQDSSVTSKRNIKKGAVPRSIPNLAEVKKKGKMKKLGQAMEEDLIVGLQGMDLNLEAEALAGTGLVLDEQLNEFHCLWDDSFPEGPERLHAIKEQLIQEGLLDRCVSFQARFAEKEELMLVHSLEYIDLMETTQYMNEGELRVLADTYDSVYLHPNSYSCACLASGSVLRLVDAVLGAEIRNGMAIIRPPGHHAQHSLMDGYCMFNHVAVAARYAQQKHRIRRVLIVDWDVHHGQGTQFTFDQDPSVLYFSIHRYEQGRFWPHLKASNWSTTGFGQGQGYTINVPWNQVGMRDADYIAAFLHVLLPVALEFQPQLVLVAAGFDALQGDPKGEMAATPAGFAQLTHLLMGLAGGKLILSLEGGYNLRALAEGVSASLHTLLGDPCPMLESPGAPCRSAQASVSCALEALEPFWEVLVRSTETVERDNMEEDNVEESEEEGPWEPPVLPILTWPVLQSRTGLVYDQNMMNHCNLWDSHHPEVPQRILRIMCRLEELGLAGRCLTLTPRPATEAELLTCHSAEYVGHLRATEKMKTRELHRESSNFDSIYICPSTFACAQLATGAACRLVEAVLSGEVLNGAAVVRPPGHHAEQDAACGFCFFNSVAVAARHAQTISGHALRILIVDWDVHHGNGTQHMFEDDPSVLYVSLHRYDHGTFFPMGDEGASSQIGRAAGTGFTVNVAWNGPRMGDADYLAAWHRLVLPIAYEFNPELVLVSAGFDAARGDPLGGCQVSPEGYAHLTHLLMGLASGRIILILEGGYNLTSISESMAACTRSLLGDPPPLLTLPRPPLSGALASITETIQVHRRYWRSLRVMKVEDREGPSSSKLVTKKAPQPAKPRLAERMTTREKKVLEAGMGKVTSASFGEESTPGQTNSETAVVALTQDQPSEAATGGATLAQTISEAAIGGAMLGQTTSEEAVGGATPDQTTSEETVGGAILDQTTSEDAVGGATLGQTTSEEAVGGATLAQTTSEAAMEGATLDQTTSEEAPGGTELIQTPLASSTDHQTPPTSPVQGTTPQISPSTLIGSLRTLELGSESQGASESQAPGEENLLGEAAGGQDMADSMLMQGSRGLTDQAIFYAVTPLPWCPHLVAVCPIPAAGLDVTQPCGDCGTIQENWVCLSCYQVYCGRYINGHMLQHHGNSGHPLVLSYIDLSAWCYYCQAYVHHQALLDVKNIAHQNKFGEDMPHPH
The assay can be described thus: Inhibition of recombinant human HDAC6 at 10 uM using fluorogenic HDAC substrate 3 by fluorescence assay relative to control. Summed up: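 HDAC6 activity was measured with test compound at 10 μM and reported as percent inhibition. Values are mean ± standard deviation of at least two independent experiments, rounded to two significant figures.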

The target of assay [2] is Histone deacetylase 3/Nuclear receptor corepressor 2 (HDAC3/NCoR2) (Homo sapiens, UniProt O15379). In words: Inhibition of recombinant human full-length C-terminal His-tagged HDAC3 (395 to 489 residues)/human NCOR2 expressed in baculovirus infected Sf9 insect cells using Boc-L-Lys(Ac)-AMC as substrate pretreated for 5 mins followed by substrate addition measured after 35 mins by fluorescence assay.
Histone deacetylase 3/Nuclear receptor corepressor 2 (HDAC3/NCoR2), sequence (O15379 whole entry, the tested form may be a part): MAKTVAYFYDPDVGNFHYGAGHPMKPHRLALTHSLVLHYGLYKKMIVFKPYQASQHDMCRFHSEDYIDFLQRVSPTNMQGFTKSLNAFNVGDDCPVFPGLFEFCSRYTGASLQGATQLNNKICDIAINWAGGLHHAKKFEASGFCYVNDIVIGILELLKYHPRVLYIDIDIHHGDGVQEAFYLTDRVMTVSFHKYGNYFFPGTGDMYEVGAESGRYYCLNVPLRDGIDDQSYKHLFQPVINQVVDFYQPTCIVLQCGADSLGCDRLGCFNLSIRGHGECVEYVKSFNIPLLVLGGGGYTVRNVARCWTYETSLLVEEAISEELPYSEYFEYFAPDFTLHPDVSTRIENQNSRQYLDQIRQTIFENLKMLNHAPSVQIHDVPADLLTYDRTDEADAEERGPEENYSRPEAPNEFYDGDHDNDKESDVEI
Histone deacetylase 3/Nuclear receptor corepressor 2 (HDAC3/NCoR2), sequence (Q9Y618 whole entry, further chain, the tested form may be a part): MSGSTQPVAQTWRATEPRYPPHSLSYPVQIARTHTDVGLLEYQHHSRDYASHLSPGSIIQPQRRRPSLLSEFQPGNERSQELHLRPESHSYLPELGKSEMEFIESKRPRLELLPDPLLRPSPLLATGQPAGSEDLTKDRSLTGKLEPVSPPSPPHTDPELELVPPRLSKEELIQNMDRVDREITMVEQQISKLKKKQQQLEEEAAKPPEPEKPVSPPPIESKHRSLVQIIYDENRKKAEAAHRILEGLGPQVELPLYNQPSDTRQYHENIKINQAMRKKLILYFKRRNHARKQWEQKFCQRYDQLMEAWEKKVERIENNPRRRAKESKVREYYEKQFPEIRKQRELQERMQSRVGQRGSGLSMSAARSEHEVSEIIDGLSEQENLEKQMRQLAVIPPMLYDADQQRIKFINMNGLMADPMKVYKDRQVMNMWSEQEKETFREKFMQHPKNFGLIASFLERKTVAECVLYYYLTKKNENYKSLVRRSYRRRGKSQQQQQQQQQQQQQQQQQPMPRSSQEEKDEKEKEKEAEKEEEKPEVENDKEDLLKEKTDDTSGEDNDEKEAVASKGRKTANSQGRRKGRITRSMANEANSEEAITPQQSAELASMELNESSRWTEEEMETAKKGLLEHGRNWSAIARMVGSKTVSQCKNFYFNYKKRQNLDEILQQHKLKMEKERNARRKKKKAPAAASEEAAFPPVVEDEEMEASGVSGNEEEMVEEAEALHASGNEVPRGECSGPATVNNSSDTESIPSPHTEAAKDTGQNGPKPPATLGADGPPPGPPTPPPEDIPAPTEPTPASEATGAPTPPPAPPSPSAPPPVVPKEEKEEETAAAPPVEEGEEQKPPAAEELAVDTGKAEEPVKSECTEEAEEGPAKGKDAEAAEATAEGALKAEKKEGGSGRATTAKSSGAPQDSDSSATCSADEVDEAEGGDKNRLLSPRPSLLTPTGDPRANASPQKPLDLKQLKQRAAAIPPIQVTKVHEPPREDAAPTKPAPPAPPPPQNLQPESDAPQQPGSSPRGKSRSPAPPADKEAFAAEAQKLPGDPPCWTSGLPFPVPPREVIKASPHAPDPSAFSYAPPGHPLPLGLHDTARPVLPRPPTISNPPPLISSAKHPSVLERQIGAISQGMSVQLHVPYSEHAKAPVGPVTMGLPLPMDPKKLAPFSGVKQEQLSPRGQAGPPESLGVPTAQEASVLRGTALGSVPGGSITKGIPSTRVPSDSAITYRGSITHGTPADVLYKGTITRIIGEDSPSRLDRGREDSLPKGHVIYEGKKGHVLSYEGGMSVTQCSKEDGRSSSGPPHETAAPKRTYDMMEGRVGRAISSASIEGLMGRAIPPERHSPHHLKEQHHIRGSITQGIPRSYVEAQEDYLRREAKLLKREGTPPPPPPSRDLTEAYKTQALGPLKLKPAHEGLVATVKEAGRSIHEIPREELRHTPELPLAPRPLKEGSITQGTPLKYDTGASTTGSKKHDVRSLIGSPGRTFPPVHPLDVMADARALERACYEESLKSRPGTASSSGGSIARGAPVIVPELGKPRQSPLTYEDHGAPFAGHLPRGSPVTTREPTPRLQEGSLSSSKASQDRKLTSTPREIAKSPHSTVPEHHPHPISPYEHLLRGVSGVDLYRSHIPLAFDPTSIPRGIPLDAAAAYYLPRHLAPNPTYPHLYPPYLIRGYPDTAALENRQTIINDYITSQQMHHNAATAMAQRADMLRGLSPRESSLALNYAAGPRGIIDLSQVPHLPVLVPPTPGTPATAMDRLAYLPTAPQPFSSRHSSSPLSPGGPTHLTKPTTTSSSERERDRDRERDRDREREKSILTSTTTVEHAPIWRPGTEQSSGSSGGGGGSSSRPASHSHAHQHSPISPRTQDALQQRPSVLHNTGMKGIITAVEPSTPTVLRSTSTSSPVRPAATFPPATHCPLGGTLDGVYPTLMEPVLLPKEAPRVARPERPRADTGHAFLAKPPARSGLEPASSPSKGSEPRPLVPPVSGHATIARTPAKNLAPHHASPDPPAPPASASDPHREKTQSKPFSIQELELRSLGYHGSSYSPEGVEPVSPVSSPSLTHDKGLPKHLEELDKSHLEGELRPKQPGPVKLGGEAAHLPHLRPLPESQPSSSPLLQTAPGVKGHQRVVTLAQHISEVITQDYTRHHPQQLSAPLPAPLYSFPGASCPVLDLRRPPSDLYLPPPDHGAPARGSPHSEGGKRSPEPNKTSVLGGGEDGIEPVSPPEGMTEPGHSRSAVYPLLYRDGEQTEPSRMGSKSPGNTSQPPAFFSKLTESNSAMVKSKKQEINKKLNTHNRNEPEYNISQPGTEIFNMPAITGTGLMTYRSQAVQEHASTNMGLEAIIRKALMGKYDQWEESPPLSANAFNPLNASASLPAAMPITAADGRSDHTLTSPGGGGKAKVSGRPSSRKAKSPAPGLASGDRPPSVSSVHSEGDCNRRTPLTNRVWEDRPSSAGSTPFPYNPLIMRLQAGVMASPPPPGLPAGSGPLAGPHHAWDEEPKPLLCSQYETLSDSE

The species named for the next assay is Homo sapiens. The assay can be described thus: Selectivity ratio of IC50 for recombinant full-length human C-terminal FLAG-His-tagged HDAC1 expressed in baculovirus infected Sf9 insect cells to IC50 for recombinant HDAC8 (unknown origin) expressed in Escherichia coli.
Assay [3] relates to SH-SY5Y. The assay can be described thus: Inhibition of class 1 HDAC in human SH-SY5Y cells assessed as increase in acetylation of histone H3 at 0.1 to 10 uM after 24 hrs by Western blot analysis. In kind it is cell-based. Summed up:
(§1)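 SH-SY5Y cells were treated with the stated concentrations for 24 h. Lysates were analysed by Western blot for acetylated histone H3 and acetylated α-tubulin.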
In general terms: Immunoblotting shows a protein as a band on a membrane.

The next assay deals with IMR-5. In words: Cytotoxicity against human IMR5 cells expressing TP53 after 48 hrs by CellTiter96 AQueous one solution cell proliferation assay. To be noted: IMR-5, 48 h. It is filed as functional, cell-based. Summed up:
(§2)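 Neuroblastoma cells were exposed to compound for 48 h and viability was read by MTS assay. Values are mean ± standard deviation of at least three independent experiments.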

A further assay concerns the target Histone deacetylase 1 (Homo sapiens, UniProt Q13547). The assay can be described thus: Inhibition of recombinant full-length human C-terminal FLAG-His-tagged HDAC1 expressed in baculovirus infected Sf9 insect cells using Boc-L-Lys(Ac)-AMC as substrate preincubated for 5 mins followed by substrate addition measured after 35 mins by fluorescence assay.
Assay [4] relates to SH-SY5Y. In words: Cytotoxicity against human SH-SY5Y cells expressing TP53 after 48 hrs by CellTiter96 AQueous one solution cell proliferation assay. In kind it is functional, cell-based. Summed up:
as §2

The target of a further assay is T2, Histone deacetylase 8 (Homo sapiens, UniProt Q9BY41).
T2 sequence (Q9BY41 whole entry): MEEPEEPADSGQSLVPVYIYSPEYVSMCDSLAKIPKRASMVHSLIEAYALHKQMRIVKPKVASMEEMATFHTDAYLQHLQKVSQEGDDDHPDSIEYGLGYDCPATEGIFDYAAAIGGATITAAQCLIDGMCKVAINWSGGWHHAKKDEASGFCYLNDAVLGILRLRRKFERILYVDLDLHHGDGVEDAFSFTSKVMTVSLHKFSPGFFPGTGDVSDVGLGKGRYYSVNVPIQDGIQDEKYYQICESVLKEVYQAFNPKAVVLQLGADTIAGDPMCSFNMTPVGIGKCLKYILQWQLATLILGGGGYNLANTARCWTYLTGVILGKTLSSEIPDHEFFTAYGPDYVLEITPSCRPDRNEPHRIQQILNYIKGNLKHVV
In words: Inhibition of recombinant HDAC8 (unknown origin) expressed in Escherichia coli using fluor de Lys(R) as substrate pretreated for 5 mins followed by substrate addition measured after 35 mins by fluorescence assay.

Assay [5] concerns SH-SY5Y. The assay can be described thus: Inhibition of class 2 HDAC in human SH-SY5Y cells assessed as increase in acetylation of alpha-tubulin at 0.1 to 10 uM after 24 hrs by Western blot analysis. It is filed as cell-based. Summed up:
as §1

A further assay deals with Histone deacetylase 2 (Homo sapiens, UniProt Q92769). The assay can be described thus: Inhibition of recombinant human full-length C-terminal His-tagged HDAC2 expressed in baculovirus infected Sf9 insect cells using Boc-L-Lys(Ac)-AMC as substrate preincubated for 5 mins followed by substrate addition measured after 35 mins by fluorescence assay.
Histone deacetylase 2, sequence (Q92769 whole entry): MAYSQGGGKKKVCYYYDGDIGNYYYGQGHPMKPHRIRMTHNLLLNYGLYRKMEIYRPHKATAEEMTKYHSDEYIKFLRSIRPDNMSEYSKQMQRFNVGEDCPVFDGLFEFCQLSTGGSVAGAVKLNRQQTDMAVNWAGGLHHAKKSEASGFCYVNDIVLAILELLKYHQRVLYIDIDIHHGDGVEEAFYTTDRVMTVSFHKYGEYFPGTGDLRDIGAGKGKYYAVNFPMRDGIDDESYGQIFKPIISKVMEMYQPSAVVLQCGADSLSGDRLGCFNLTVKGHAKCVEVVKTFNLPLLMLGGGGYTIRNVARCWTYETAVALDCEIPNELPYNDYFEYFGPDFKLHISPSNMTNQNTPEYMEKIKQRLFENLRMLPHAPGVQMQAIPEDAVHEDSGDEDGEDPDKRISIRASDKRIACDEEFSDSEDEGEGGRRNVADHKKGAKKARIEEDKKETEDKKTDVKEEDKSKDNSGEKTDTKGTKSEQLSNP

Activity calls are given as the source filed them. No cut-off for these calls is given here.

Histone deacetylase 1, sequence (Q13547 whole entry): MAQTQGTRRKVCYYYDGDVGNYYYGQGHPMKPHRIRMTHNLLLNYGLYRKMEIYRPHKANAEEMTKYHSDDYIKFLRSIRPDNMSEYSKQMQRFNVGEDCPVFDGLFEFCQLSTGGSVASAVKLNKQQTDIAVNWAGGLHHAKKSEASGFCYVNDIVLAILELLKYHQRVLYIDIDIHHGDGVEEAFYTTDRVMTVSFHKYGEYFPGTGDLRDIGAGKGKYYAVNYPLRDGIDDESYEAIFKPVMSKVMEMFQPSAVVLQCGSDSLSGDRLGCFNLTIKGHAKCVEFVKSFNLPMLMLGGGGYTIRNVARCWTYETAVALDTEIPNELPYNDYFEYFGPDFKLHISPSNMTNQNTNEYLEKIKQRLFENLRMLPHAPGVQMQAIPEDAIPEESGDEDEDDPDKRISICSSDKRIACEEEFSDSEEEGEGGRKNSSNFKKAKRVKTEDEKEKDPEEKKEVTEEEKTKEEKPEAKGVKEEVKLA

On to `O=C(CCN1CCc2ccccc2C1c1ccc(-c2ccccc2)cc1)NO` (stereo not given), for which the inhibition in [1] is 39%. Besides, the IC50 amounted to 38 µM in assay [2], 7.3 µM on Histone deacetylase 1, 0.055 µM at Histone deacetylase 8 and 47 µM on Histone deacetylase 2. Moreover, in the assay listed under Homo sapiens, the Ratio IC50 amounted to 135. The inhibition result in the assay with SH-SY5Y [3] and with SH-SY5Y [5] was “inactive” each time. The EC50 in the assay on IMR-5 is 5.8 µM; in the assay on SH-SY5Y [4], 0.76 µM.

One may read the inhibition as the drop in the measured response relative to a control, in per cent. For orientation: IC50 means the concentration at which inhibition is half-maximal. As a reminder, the EC50 is the concentration giving half of the maximal effect.
